Laboratory results as given in ChEMBL document CHEMBL4251637, “Picolyl amides of betulinic acid as antitumor agents causing tumor cell apoptosis” (Eur J Med Chem, 2018).
pIC50: −log10 of the molar value. Active and inactive are the calls of the source. The rule behind the calls is not given here.

Columns and labels:
G-361 [1] = assay: Cytotoxicity against human G361 cells after 72 hrs by calcein-AM dye based fluorescence assay; type: functional, cell-based; settings: G-361, 72 h
Method in brief: (§1)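 Cells from ATCC, grown in DMEM with 10% fetal bovine serum, 2 mM L-glutamine and 1% penicillin-streptomycin at 37 °C, 5% CO2, humidified, and passaged by trypsinization two or three times weekly. Compound exposure lasted 72 h and the read-out was IC50 (µM).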

[2] = Therapeutic index, ratio of IC50 for human BJ cells to IC50 for human G361 cells; type: toxicity; settings: BJ cells versus G361 cells, read-out: Ratio IC50
Method in brief: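 Therapeutic index is IC50 in normal BJ fibroblasts divided by IC50 in G-361 melanoma cells. Both IC50 values come from the 72 h cytotoxicity test, with cells grown in DMEM with 10% FBS, 2 mM L-glutamine and antibiotics at 37 °C, 5% CO2.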

MCF7 = assay: Cytotoxicity against human MCF7 cells after 72 hrs by calcein-AM dye based fluorescence assay; type: functional, cell-based; settings: MCF7, 72 h; method in brief: as §1
HeLa = assay: Cytotoxicity against human HeLa cells after 72 hrs by calcein-AM dye based fluorescence assay; type: functional, cell-based; method in brief: as §1
CCRF-CEM = assay: Cytotoxicity against human CEM cells after 72 hrs by calcein-AM dye based fluorescence assay; type: functional, cell-based; method in brief: as §1
BJ = assay: Cytotoxicity against human BJ cells after 72 hrs by calcein-AM dye based fluorescence assay; type: cell-based; method in brief: as §1
G-361 [3] = assay: Cell cycle arrest in human G361 cells assessed as increase in accumulation at sub-G1 phase at 0.5 to 25 uM after 24 hrs by propidium iodide staining-based flow cytometry; type: functional
Method in brief: (§2)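 G-361 melanoma cells grown in DMEM with 10% FBS, 2 mM L-glutamine and penicillin-streptomycin at 37 °C, 5% CO2. Cells were seeded and left 24 h, then treated with 0.5, 2.5, 12.5 or 25 µM for 24 h. Trypsinized cells were fixed and stained with 0.1% Triton X-100, 0.2 mg/mL RNase A and 10 µg/mL propidium iodide in PBS. DNA content was read by flow cytometry and phases quantified from histograms; three repeats.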

G-361 [4] = assay: Induction of apoptosis in human G361 cells assessed as increase in caspase-3/7 activity using Ac-DEVD-AMC as substrate at 25 uM after 24 hrs by fluorescence assay relative to control; type: functional
Method in brief: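 Treated G-361 cells (0.5–25 µM, 24 h) were extracted on ice in CHAPS/HEPES buffer pH 7.4 with protease inhibitors, and lysates equalized by Bradford protein. Incubated 1 h with Ac-DEVD-AMC in PIPES/DTT buffer pH 7.3; Ac-DEVD-CHO lysates served as negative control. Fluorescence read at 346/442 nm and expressed as fold over untreated control. Three experiments in triplicate; one-way ANOVA.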

G-361 [5] = assay: Cell cycle arrest in human G361 cells assessed as increase in accumulation at G0/G1 phase at 0.5 to 25 uM after 24 hrs by propidium iodide staining-based flow cytometry; type: functional; method in brief: as §2
G-361 [6] = assay: Cell cycle arrest in human G361 cells assessed as reduction in accumulation at G2/M phase at 0.5 to 25 uM after 24 hrs by propidium iodide staining-based flow cytometry; type: functional; method in brief: as §2
G-361 [7] = assay: Induction of apoptosis in human G361 cells assessed as effect on Mcl1 expression level at 0.5 to 25 uM after 24 hrs by Western blot analysis; type: functional, cell-based
Method in brief: (§3)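 G-361 cells seeded in 100-mm dishes at 1.5 × 10⁶ cells/mL and stabilized 24 h, then treated 24 h with 0.5–25 µM; DMSO vehicle controls. Lysed in RIPA buffer pH 7.4 and protein measured by Bradford. Run on 10% or 12% SDS-PAGE, blotted to nitrocellulose, probed overnight with primary antibodies, then HRP secondary and chemiluminescence. β-actin loading control, compared with untreated cells; three repeats.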

G-361 [8] = assay: Induction of apoptosis in human G361 cells assessed as effect on p53 protein expression level at 0.5 to 25 uM after 24 hrs by Western blot analysis; type: functional, cell-based; method in brief: as §3
G-361 [9] = assay: Induction of apoptosis in human G361 cells assessed as effect on Bcl2 expression level at 0.5 to 25 uM after 24 hrs by Western blot analysis; type: functional, cell-based; method in brief: as §3
G-361 [10] = assay: Effect on total p44/42 level in human G361 cells at 0.5 to 25 uM after 24 hrs by Western blot analysis; type: cell-based; settings: g-361, 24 h; method in brief: as §3
[11] = target: Mitogen-activated protein kinase; ERK1/ERK2 (Homo sapiens) (UniProt P27361+P28482); assay: Inhibition of ERK1/2 phosphorylation at Thr202/Tyr204 in human G361 cells at 12.5 to 25 uM after 24 hrs by Western blotting analysis relative to control; type: cell-based; method in brief: as §3
G-361 [12] = assay: Induction of apoptosis in human G361 cells assessed as downregulation of phosphorylated Rb expression at 12.5 to 25 uM after 24 hrs by Western blot analysis; type: functional, cell-based; method in brief: as §3
G-361 [13] = assay: Induction of apoptosis in human G361 cells assessed as increase in cleaved PARP expression at 0.5 to 25 uM after 24 hrs by Western blot analysis; type: functional, cell-based; method in brief: as §3
G-361 [14] = assay: Induction of apoptosis in human G361 cells assessed as downregulation of total Rb expression at 12.5 to 25 uM after 24 hrs by Western blot analysis; type: functional, cell-based; method in brief: as §3
G-361 [15] = assay: Induction of apoptosis in human G361 cells assessed as increase in cleaved caspase-7 expression at 0.5 to 25 uM after 24 hrs by Western blot analysis; type: functional, cell-based; method in brief: as §3

Chain of Mitogen-activated protein kinase; ERK1/ERK2 (Homo sapiens) (P27361 whole entry, looked up): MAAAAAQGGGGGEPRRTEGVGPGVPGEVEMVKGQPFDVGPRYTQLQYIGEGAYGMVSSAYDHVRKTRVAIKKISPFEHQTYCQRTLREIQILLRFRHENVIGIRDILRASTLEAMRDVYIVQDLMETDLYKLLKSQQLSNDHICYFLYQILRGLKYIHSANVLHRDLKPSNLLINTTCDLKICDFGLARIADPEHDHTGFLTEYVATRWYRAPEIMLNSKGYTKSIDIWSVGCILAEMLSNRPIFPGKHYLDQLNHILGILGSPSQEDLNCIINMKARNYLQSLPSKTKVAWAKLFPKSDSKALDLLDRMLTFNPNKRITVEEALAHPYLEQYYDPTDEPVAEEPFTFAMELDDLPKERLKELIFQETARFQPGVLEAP
Chain of Mitogen-activated protein kinase; ERK1/ERK2 (Homo sapiens) (P28482 whole entry, looked up): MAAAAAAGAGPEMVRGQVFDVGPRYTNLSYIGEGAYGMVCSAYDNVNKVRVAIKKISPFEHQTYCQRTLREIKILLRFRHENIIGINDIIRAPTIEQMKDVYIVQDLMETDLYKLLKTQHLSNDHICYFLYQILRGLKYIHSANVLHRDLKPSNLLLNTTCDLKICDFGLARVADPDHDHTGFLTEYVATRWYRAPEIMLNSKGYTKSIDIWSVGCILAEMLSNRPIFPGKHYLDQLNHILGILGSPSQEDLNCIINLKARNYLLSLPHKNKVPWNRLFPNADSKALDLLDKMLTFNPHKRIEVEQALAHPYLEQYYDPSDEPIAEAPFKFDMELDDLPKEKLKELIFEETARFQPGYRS

Row | inhibition [11] | SMILES | pIC50 (G-361 [1]) | selectivity ratio [2] | pIC50 (MCF7) | pIC50 (HeLa) | pIC50 (CCRF-CEM) | pIC50 (BJ) | Activity (G-361 [3]) | Activity (G-361 [4]) | Activity (G-361 [5]) | Activity (G-361 [6]) | Activity (G-361 [7]) | Activity (G-361 [8]) | Activity (G-361 [9]) | fold change (FC) (G-361 [4]) | Activity (G-361 [10]) | Activity (G-361 [12]) | Activity (G-361 [13]) | Activity (G-361 [14]) | Activity (G-361 [15])
1 |  | C=C(C)[C@@H]1CC[C@]2(C(=O)NCc3cccnc3)CC[C@]3(C)[C@H](CC[C@@H]4[C@@]5(C)CC[C@H](O)C(C)(C)[C@@H]5CC[C@]43C)[C@@H]12 | 4.74 | 1 | 4.41 | 4.63 | 4.60 | 4.76 |  |  |  |  |  |  |  |  |  |  |  |  | 
2 |  | C=C(C)[C@@H]1CC[C@]2(C(=O)O)CC[C@]3(C)[C@H](CC[C@@H]4[C@@]5(C)CC[C@H](OC(=O)CCC(=O)NCc6ccncc6)C(C)(C)[C@@H]5CC[C@]43C)[C@@H]12 | 4.49 |  | < 4.30 | 4.39 | 4.65 | < 4.30 | inactive | inactive | inactive | inactive |  |  |  |  |  |  |  |  | 
3 | Active | C=C(C)[C@@H]1CC[C@]2(C(=O)O)CC[C@]3(C)[C@H](CC[C@@H]4[C@@]5(C)CC[C@H](OC(=O)CCC(=O)NCc6cccnc6)C(C)(C)[C@@H]5CC[C@]43C)[C@@H]12 | 6.30 | 100 | 5.85 | 5.62 | 5.19 | 4.30 | Active |  | Active | Active | inactive | inactive | inactive | 12 | Non-Toxic | Active | Active | Active | Active
4 | Active | C=C(C)[C@@H]1CC[C@]2(C(=O)O)CC[C@]3(C)[C@H](CC[C@@H]4[C@@]5(C)CC[C@H](OC(=O)CCC(=O)NCc6ccccn6)C(C)(C)[C@@H]5CC[C@]43C)[C@@H]12 | 5.62 | 19.3 | 5.66 | 5.64 | 5.16 | 4.34 | Active |  | Active | Active | inactive | inactive | inactive | <=18 | Non-Toxic | Active | Active | Active | Active
5 |  | C=C(C)[C@@H]1CC[C@]2(C(=O)NCc3ccncc3)CC[C@]3(C)[C@H](CC[C@@H]4[C@@]5(C)CC[C@H](O)C(C)(C)[C@@H]5CC[C@]43C)[C@@H]12 | 4.94 | 1 | 4.68 | 4.83 | 4.73 | 4.95 |  |  |  |  |  |  |  |  |  |  |  |  | 
6 |  | C=C(C)[C@@H]1CC[C@]2(C(=O)NCc3ccccn3)CC[C@]3(C)[C@H](CC[C@@H]4[C@@]5(C)CC[C@H](O)C(C)(C)[C@@H]5CC[C@]43C)[C@@H]12 | 4.79 | 1 | 4.57 | 4.83 | 4.73 | 4.80 |  |  |  |  |  |  |  |  |  |  |  |  | 
